Laboratory results taken from ChEMBL document CHEMBL1157578, “Design, synthesis, and biological evaluation of novel water-soluble triptolide derivatives: Antineoplastic activity against imatinib-resistant CML cells bearing T315I mutant Bcr-Abl” (Bioorg Med Chem, 2010).
Activity calls are given as the source filed them. The rule behind the calls is not given here.

Tests used:
[1] = Downregulation of Bcr-Abl mRNA level in human KBM5 cells harboring Bcr-Abl T315I mutant at 50 to 100 nM after 18 hrs by semi-quantitative RT-PCR analysis; assay type: functional, cell-based
Method in brief: (§1)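 KBM5 and KBM5-T315I cells exposed to 50 or 100 nM, or control medium, for 18 h. Bcr-Abl and GAPDH mRNA measured by semi-quantitative RT-PCR; products run on 1% agarose and stained with ethidium bromide.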

[2] = Downregulation of Bcr-Abl mRNA level in human KBM5 cells harboring wild type Bcr-Abl at 50 to 100 nM after 18 hrs by semi-quantitative RT-PCR analysis; assay type: functional, cell-based; method in brief: as §1
[3] = tested on: KBM5; assay: Inhibition of RNA polymerase 2 in human KBM5 cells harboring wild type Bcr-Abl assessed as decrease in polymerase 2 phosphorylation after 18 hrs by Western blot analysis; assay type: cell-based
Method in brief: (§2)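 Cells exposed for 18 h at the indicated concentrations. Whole-cell lysates made in RIPA buffer with phosphatase and protease inhibitors. Western blot for Bcr-Abl (c-Abl C-19), phospho-c-Abl Y245, phospho-RNA polymerase II, PARP, and actin as loading control.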

[4] = tested on: KBM5; assay: Inhibition of RNA polymerase 2 in human KBM5 cells harboring Bcr-Abl T315I mutant assessed as decrease in polymerase 2 phosphorylation after 18 hrs by Western blot analysis; assay type: cell-based; method in brief: as §2
[5] = tested on: HeLa; assay: Inhibition of RNA polymerase 2 in human HeLa cells assessed as decrease in polymerase 2 phosphorylation at 50 to 100 nM after 18 hrs by Western blot analysis; assay type: cell-based
[6] = tested on: HCT-116; assay: Inhibition of RNA polymerase 2 in human HCT116 cells assessed as decrease in polymerase 2 phosphorylation at 50 to 100 nM after 18 hrs by Western blot analysis; assay type: cell-based
[7] = tested on: DU-145; assay: Inhibition of RNA polymerase 2 in human DU145 cells assessed as decrease in polymerase 2 phosphorylation at 50 to 100 nM after 18 hrs by Western blot analysis; assay type: cell-based
[8] = tested on: KBM5; assay: Antitumor activity against Bcr-Abl T315I mutant expressing human KBM5 cells xenografted in BALB/c nu/nu mouse assessed as decrease in tumor volume at 0.5 mg/kg/day, ip for 2 weeks administered on day 14 after tumor implantation; assay type: functional, organism-based
Method in brief: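 KBM5-T315I cells, 3 × 10⁷, injected s.c. into the flanks of male nu/nu BALB/c mice aged 6–8 weeks. Dosing began at about 50 mm³ on day 14: 0.5 mg/kg/d i.p. in normal saline for two weeks, with saline controls and four mice per group. Calipers every other day; volume = a² × b × 0.4.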

[9] = tested on: Mus musculus; assay: Toxicity in BALB/c nu/nu mouse xenografted with human KBM5 cells harboring Bcr-Abl T315I mutant at 0.5 mg/kg/day, ip for 2 weeks administered on day 14 after tumor implantation by pilot dose-finding test; assay type: organism-based; design: route intraperitoneal; details: in vivo, 336 h
[10] = tested on: Mus musculus; assay: Toxicity in BALB/c nu/nu mouse xenografted with human KBM5 cells harboring Bcr-Abl T315I mutant assessed as change in body weight at 0.5 mg/kg/day, ip for 2 weeks administered on day 14 after tumor implantation; assay type: organism-based; design: route intraperitoneal; details: in vivo, 336 h
Method in brief: (§3)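 Male nu/nu BALB/c mice (6–8 weeks) received 3 × 10⁷ KBM5-T315I cells subcutaneously in the flank. At about 50 mm³ (day 14) they were randomized, 4 per group, to daily ip drug in normal saline or the same volume of saline for two weeks. Body weight, feeding and motor activity were monitored, along with morbidity and mortality. At the end, blood was taken for AST, ALT, LDH and complete blood count.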

[11] = Cytotoxicity against human KBM5 cells harboring wild type Bcr-Abl after 72 hrs by MTS assay; assay type: functional, cell-based; details: KBM5, 72 h
Method in brief: (§4)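 KBM5 (wild-type p210 Bcr-Abl) or KBM5-T315I cells in IMDM + 10% heat-inactivated FCS. The T315I subline was kept in 1 µM imatinib, removed 2–3 days before assay. Cells incubated 72 h with increasing concentrations. Viability by MTS at 490 nm, as percent of control; IC50 from dose–response curves.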

[12] = Cytotoxicity against imatinib-resistant human KBM5 cells harboring Bcr-Abl T315I mutant after 72 hrs by MTS assay; assay type: functional, cell-based; details: KBM5, 72 h; method in brief: as §4
[13] = tested on: MEF; assay: Cytotoxicity against MEF after 72 hrs by MTS assay; assay type: cell-based; details: Mus musculus
Method in brief: (§5)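 MEF and NHFB fibroblasts cultured in DMEM + 10% FCS. Exposed to increasing concentrations for 72 h. Viability by MTS reagent, optical density at 490 nm.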

[14] = Cytotoxicity against NHFB after 72 hrs by MTS assay; design: species or system Homo sapiens; method in brief: as §5
[15] = Cytotoxicity against mouse 32D cells harboring wild type Bcr-Abl after 72 hrs by MTS assay; assay type: functional, cell-based
Method in brief: (§6)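 32D myeloid cells stably expressing wild-type or T315I Bcr-Abl, maintained in RPMI 1640 + 10% FBS. Treated with increasing concentrations for 72 h. Viability by MTS, optical density at 490 nm.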

[16] = Cytotoxicity against imatinib-resistant mouse 32D cells harboring Bcr-Abl T315I mutant after 72 hrs by MTS assay; assay type: functional, cell-based; method in brief: as §6
[17] = tested on: KBM5; assay: Cytotoxicity against human KBM5 cells harboring wild type Bcr-Abl at 0.001 to 17 uM after 72 hrs by MTS assay; assay type: functional, cell-based; method in brief: as §4
[18] = tested on: KBM5; assay: Cytotoxicity against imatinib-resistant human KBM5 cells harboring Bcr-Abl T315I mutant at 0.001 to 17 uM after 72 hrs by MTS assay; assay type: functional, cell-based; method in brief: as §4
[19] = Downregulation of Bcr-Abl protein level in human KBM5 cells harboring wild type Bcr-Abl after 18 hrs by Western blot analysis; assay type: functional, cell-based; method in brief: as §2
[20] = Downregulation of Bcr-Abl protein level in human KBM5 cells harboring Bcr-Abl T315I mutant after 18 hrs by Western blot analysis; assay type: functional, cell-based; method in brief: as §2
[21] = Downregulation of Bcr-Abl protein level in mouse 32D cells harboring wild type Bcr-Abl after 18 hrs by Western blot analysis; assay type: functional, cell-based; method in brief: as §2
[22] = Downregulation of Bcr-Abl protein level in mouse 32D cells harboring Bcr-Abl T315I mutant after 18 hrs by Western blot analysis; assay type: functional, cell-based; method in brief: as §2
[23] = tested on: Mus musculus; assay: Toxicity in BALB/c nu/nu mouse xenografted with human KBM5 cells harboring Bcr-Abl T315I mutant assessed as effect on motor activity at 0.5 mg/kg/day, ip for 2 weeks administered on day 14 after tumor implantation; assay type: organism-based; design: route intraperitoneal; details: in vivo, 336 h; method in brief: as §3
[24] = tested on: Mus musculus; assay: Toxicity in BALB/c nu/nu mouse xenografted with human KBM5 cells harboring Bcr-Abl T315I mutant assessed as effect on feeding behavior at 0.5 mg/kg/day, ip for 2 weeks administered on day 14 after tumor implantation; assay type: organism-based; design: route intraperitoneal; details: in vivo, 336 h; method in brief: as §3
[25] = tested on: Mus musculus; assay: Toxicity in BALB/c nu/nu mouse xenografted with human KBM5 cells harboring Bcr-Abl T315I mutant assessed as occurrence of myelosuppression at 0.5 mg/kg/day, ip for 2 weeks administered on day 14 after tumor implantation; assay type: organism-based; design: route intraperitoneal; details: in vivo, 336 h; method in brief: as §3
[26] = tested on: Mus musculus; assay: Toxicity in BALB/c nu/nu mouse xenografted with human KBM5 cells harboring Bcr-Abl T315I mutant assessed as increase in blood aspartate aminotransferase level at 0.5 mg/kg/day, ip for 2 weeks administered on day 14 after tumor implantation; assay type: organism-based; design: route intraperitoneal; details: in vivo, 336 h; method in brief: as §3
[27] = tested on: Mus musculus; assay: Toxicity in BALB/c nu/nu mouse xenografted with human KBM5 cells harboring Bcr-Abl T315I mutant assessed as increase in blood alanine aminotransferase level at 0.5 mg/kg/day, ip for 2 weeks administered on day 14 after tumor implantation; assay type: organism-based; design: route intraperitoneal; details: in vivo, 336 h; method in brief: as §3
[28] = tested on: Mus musculus; assay: Toxicity in BALB/c nu/nu mouse xenografted with human KBM5 cells harboring Bcr-Abl T315I mutant assessed as morbidity at 0.5 mg/kg/day, ip for 2 weeks administered on day 14 after tumor implantation; assay type: organism-based; design: route intraperitoneal; details: in vivo, 336 h; method in brief: as §3
[29] = tested on: Mus musculus; assay: Toxicity in BALB/c nu/nu mouse xenografted with human KBM5 cells harboring Bcr-Abl T315I mutant assessed as mortality at 0.5 mg/kg/day, ip for 2 weeks administered on day 14 after tumor implantation; assay type: organism-based; design: route intraperitoneal; details: in vivo, 336 h; method in brief: as §3
[30] = tested on: KBM5; assay: Induction of apoptosis in human KBM5 cells harboring wild type Bcr-Abl assessed as PARP cleavage at 50 to 100 uM after 18 hrs by Western blot analysis; assay type: functional, cell-based
[31] = tested on: KBM5; assay: Induction of apoptosis in human KBM5 cells harboring Bcr-Abl T315I mutant assessed as PARP cleavage at 50 to 100 uM after 18 hrs by Western blot analysis; assay type: functional, cell-based
[32] = Cytotoxicity against human KBM5 cells harboring wild type Bcr-Abl after 72 hrs by MTT assay; details: KBM5, 72 h
[33] = Cytotoxicity against human KBM5 cells harboring Bcr-Abl T315I mutant after 72 hrs by MTT assay; assay type: functional, cell-based; details: KBM5, 72 h

CC(C)[C@]12O[C@H]1[C@@H]1O[C@@]13[C@H]1CCC4=C(COC4=O)[C@@H]1C[C@@H]1O[C@@]13[C@@H]2OC(=O)CN1CCOCC1
Activity [1]: Active
Activity [2]: Active
inhibition [3]: Dose-dependent effect
inhibition [4]: Dose-dependent effect
inhibition [5]: Active
inhibition [6]: Active
inhibition [7]: Active
Activity [8]: Active
Activity [9]: Non-toxic
Activity [10]: Non-toxic
IC50 [11]: 0.0525 µM
IC50 [12]: 0.0207 µM
IC50 [13]: 11.5 µM
IC50 [14]: 10.4 µM
IC50 [15]: 0.07 µM
IC50 [16]: 0.08 µM
Activity [17]: Active
Activity [18]: Active
Activity [19]: Dose-dependent effect
Activity [20]: Dose-dependent effect
Activity [21]: Dose-dependent effect
Activity [22]: Dose-dependent effect
Activity [23]: Non-toxic
Activity [24]: Non-toxic
Activity [25]: Non-toxic
Activity [26]: Non-toxic
Activity [27]: Non-toxic
Activity [28]: Non-toxic
Activity [29]: Non-toxic
Activity [30]: Active
Activity [31]: Active

Cc1ccc(NC(=O)c2ccc(CN3CCN(C)CC3)cc2)cc1Nc1nccc(-c2cccnc2)n1 [IMATINIB]
IC50 [32]: 0.28 µM
IC50 [33]: 5.4 µM
